Data: ChEMBL document CHEMBL3244353, “Antiallergy activity of substituted 11-oxo-11 H-pyrido[2,1-b]quinazoline-8-carboxylic acids” (J Med Chem, 1979)
Activity calls are given as the source filed them. No cut-off for these calls is given here.

Tests used:
[1] = test system: Rattus norvegicus; assay: Antiallergic activity in rat assessed as inhibition of ovalbumin-induced passive cutaneous anaphylaxis at 0.5 mg/kg, iv measured after 14 days; type: functional
Procedure, shortened: (§1)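 Rats were passively sensitized by intradermal injection of antiserum dilutions on the back. 48 h later they received 1 mg ovalbumin iv in 1 mL saline with 0.25% Evans Blue. Compound was dissolved in the antigen solution, using a slight molar excess of sodium bicarbonate if needed, and given with it. Mean orthogonal spot diameter was read on reflected dorsal skin. Percent inhibition was taken against the extrapolated base value. n=5 per group; Student's t test, p≤0.05.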

[2] = test system: Rattus norvegicus; assay: Antiallergic activity in po dosed rat assessed as inhibition of ovalbumin-induced passive cutaneous anaphylaxis; type: functional; conditions: for ED50: read-out: ID50 (the source's name)
Procedure, shortened: (§2)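 Passive cutaneous anaphylaxis in rats sensitized intradermally with antiserum 48 h before iv challenge with 1 mg ovalbumin plus 0.25% Evans Blue. Drug was suspended in 1% gum tragacanth in saline and given orally 10-15 min before antigen. Spot diameter was read on reflected dorsal skin. Percent inhibition was taken against the extrapolated base value. Groups of five; ID50 in mg/kg.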

[3] = test system: Rattus norvegicus; assay: Antiallergic activity in iv dosed rat assessed as inhibition of ovalbumin-induced passive cutaneous anaphylaxis; type: functional; conditions: for ED50: Rattus norvegicus, iv, read-out: ID50 (the source's name); procedure, shortened: as §1
[4] = test system: Rattus norvegicus; assay: Antiallergic activity in rat assessed as inhibition of ovalbumin-induced passive cutaneous anaphylaxis at 1 mg/kg, iv measured after 14 days; type: functional; procedure, shortened: as §1
[5] = Antiallergic activity in rat peritoneal mast cells assessed as inhibition of ovalbumin-induced histamine release after 15 mins; type: functional, cell-based; conditions: Mast cell, 0.25 h
Procedure, shortened: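 Rat peritoneal mast cells were passively sensitized with the PCA antiserum, washed, and resuspended in Hank's balanced salt solution containing ovalbumin 20 mcg/mL plus drug. After 15 min at 37 °C, histamine released into the supernatant was measured fluorometrically. Value is the concentration giving 50% inhibition.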

[6] = test system: Rattus norvegicus; assay: Antiallergic activity in po dosed rat allergic bronchoconstriction model assessed as reduction in respiratory flow rate administered 15 to 30 mins prior to ovalbumin challenge measured after 10 mins; type: functional
Procedure, shortened: (§3)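 Rats were immunized im with 1 mg ovalbumin on alumina, three times on alternate days. On day 8, 9 or 10 they were anesthetized with pentobarbital 60 mg/kg ip, tracheally cannulated and allowed to breathe spontaneously via a pneumotachograph. Drug was given orally 15 and 30 min before iv jugular 1 mg ovalbumin. Fall in respiratory flow rate and 10-min survival were recorded. Value is the mg/kg po dose inhibiting a 40% flow reduction.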

[7] = test system: Rattus norvegicus; assay: Antiallergic activity in po dosed rat allergic bronchoconstriction model assessed as survival from death by bronchoconstriction administered 15 to 30 mins prior to ovalbumin challenge measured after 10 mins; type: functional; conditions: read-out: ID50 (the source's name)
Procedure, shortened: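 Rats immunized im with 1 mg ovalbumin on alumina in the nuchal region, three times on alternate days. On day 8, 9 or 10 they were anaesthetised (pentobarbital 60 mg/kg ip), tracheally cannulated and breathed spontaneously. Drug was given po 15 and 30 min before a 1 mg ovalbumin iv (jugular) challenge. Survival was scored over 10 min, giving the po dose that prevents death in 50% of animals.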

[8] = test system: Rattus norvegicus; assay: Antiallergic activity in rat assessed as inhibition of ovalbumin-induced passive cutaneous anaphylaxis at 0.5 mg/kg, iv measured after 14 days relative to doxantrazole; type: functional; procedure, shortened: as §1
[9] = test system: Rattus norvegicus; assay: Antiallergic activity in po dosed rat allergic bronchoconstriction model assessed as survival from death by bronchoconstriction administered 15 to 30 mins prior to ovalbumin challenge measured after 10 mins relative to doxantrazole; type: functional
[10] = test system: Rattus norvegicus; assay: Antiallergic activity in po dosed rat assessed as inhibition of ovalbumin-induced passive cutaneous anaphylaxis relative to doxantrazole; type: functional; procedure, shortened: as §2
[11] = test system: Rattus norvegicus; assay: Antiallergic activity in po dosed rat allergic bronchoconstriction model assessed as reduction in respiratory flow rate administered 15 to 30 mins prior to ovalbumin challenge measured after 10 mins relative to doxantrazole; type: functional; procedure, shortened: as §3
[12] = test system: Rattus norvegicus; assay: Antiallergic activity in rat assessed as inhibition of ovalbumin-induced passive cutaneous anaphylaxis at 0.5 mg/kg, iv measured after 14 days relative to cromolyn sodium; type: functional; procedure, shortened: as §1
[13] = species: Cavia porcellus; assay: Antagonist activity at histamine receptor in guinea pig ileum assessed as reduction in histamine-induced contractions up to 0.1 mM; type: tissue-based
[14] = test system: Rattus norvegicus; assay: Antiallergic activity in rat assessed as inhibition of ovalbumin-induced passive cutaneous anaphylaxis at 10 mg/kg, ip measured after 14 days; type: functional; conditions: route intraperitoneal

SMILES | inhibition in vivo at 0.5 mg/kg [1] [%] | ED50 [2] [mg/kg] | ED50 [3] [mg/kg] | further results
O=C(O)c1ccc2nc3ccc(Cl)cc3c(=O)n2c1 | 40 |  |  | 
Cc1cc2nc3ccc(C(=O)O)cn3c(=O)c2cc1C | 25 | 2 |  | 
O=C(O)c1ccc2nc3cc(O)ccc3c(=O)n2c1 | 36 |  |  | 
O=C(O)c1ccc2nc3ccc(Br)cc3c(=O)n2c1 | 34 | 1 |  | 
C=CCOc1ccc2nc3ccc(C(=O)O)cn3c(=O)c2c1 |  | > 1 |  | 
CCCCOc1ccc2nc3ccc(C(=O)O)cn3c(=O)c2c1 | 88 | > 2 |  | 
Cl.O=C(O)c1ccc2nc3ccccc3c(=O)n2c1 | 45 | 2.5 | 0.5 | 
COc1cc2nc3ccc(C(=O)O)cn3c(=O)c2cc1OC | 100 | 10 | 0.05 | 
COc1ccc2c(=O)n3cc(C(=O)O)ccc3nc2c1 |  | > 2 |  | inhibition in vivo at 1 mg/kg [4]: 100%
O=C([O-])c1cc(=O)c2c(OCC(O)COc3cccc4oc(C(=O)[O-])cc(=O)c34)cccc2o1.[Na+].[Na+] [CROMOLYN SODIUM] |  |  | 1 | IC50 [5]: 6.5 µM; ID50 [2]: inactive
O=C(O)c1ccc2nc3cc(Cl)ccc3c(=O)n2c1 |  | 5 |  | 
O=C(O)c1ccc2nc3ccc(OCCO)cc3c(=O)n2c1 |  | > 1 |  | 
Cc1ccc2nc3ccc(C(=O)O)cn3c(=O)c2c1 | 100 | 0.75 | 0.05 | IC50 [5]: 0.94 µM; ID40 [6]: 9.3 mg/kg; ED50 [7]: 12.5 mg/kg; fold change (FC) [8]: 30; fold change (FC) [9]: 10; fold change (FC) [10]: 4; fold change (FC) [11]: 4.6; fold change (FC) [12]: 30; ID100 [3]: 2.5 mg/kg; inhibition [13]: inactive
Cc1ccc2c(=O)n3cc(C(=O)O)ccc3nc2c1 |  |  |  | inhibition in vivo at 10 mg/kg [14]: 54%
COc1ccc2nc3ccc(C(=O)O)cn3c(=O)c2c1 | 100 | 0.5 | 0.05 | 
O=C(O)c1ccc2nc3cc(O)c(O)cc3c(=O)n2c1 |  | > 1 |  | 
CCCOc1ccc2nc3ccc(C(=O)O)cn3c(=O)c2c1 | 100 | 2 |  | 
CCOc1ccc2nc3ccc(C(=O)O)cn3c(=O)c2c1 |  | > 1 |  | 
O=C1c2ccccc2S(=O)(=O)c2cc(-c3nn[nH]n3)ccc21 [DOXANTRAZOLE] |  | 5 | 1.5 | IC50 [5]: 0.48 µM; ID40 [6]: 43 mg/kg; ED50 [7]: 125 mg/kg; ID100 [3]: 10 mg/kg
O=C(O)c1ccc2nc3cc4c(cc3c(=O)n2c1)OCO4 | 30 |  |  | 
O=C(O)c1ccc2nc3ccc(O)cc3c(=O)n2c1 | 100 | 5 | 0.05 | 
